Results gathered from unrelated publications.
Compare with care: the assays were run in different laboratories.
Target: Dual specificity tyrosine-phosphorylation-regulated kinase 1B (DYRK1B, Homo sapiens, UniProt Q9Y463)

Compound	read-out	action	technique	concentration	measurement	result
CC(C)(C)c1nc2c(s1)c1nc(N)ncc1c1ccc(NS(=O)(=O)c3c(F)cccc3F)c(F)c12	enzyme activity	inhibitor	radiometric	1 µM	remaining activity	106%
COc1ncccc1-c1cnn2ccc(N3CCN(C(=O)OC(C)C)CC3)nc12	binding	–	competition with immobilised ligand	1 µM	remaining binding	65%
COc1ccc(COc2ccc(Cc3cnc(N)nc3N)cc2OC)cc1	enzyme activity	inhibitor	radiometric	0.5 µM	remaining activity	104%
COc1cc(Nc2ncc(F)c(Nc3ccc4c(n3)NC(=O)C(C)(C)O4)n2)cc(OC)c1OC	binding	–	competition with immobilised ligand	10 µM	inhibition	78%
Cn1cc(-c2cc(F)cc(N3CCn4c(cc5c4CCCC5)C3=O)c2CO)cc(Nc2ccc(N3CCN(C4COC4)CC3)cn2)c1=O	enzyme activity	inhibitor	–	0.1 µM	inhibition	6%
Nc1ncc(-c2nc(N3CCOCC3)nc(N3CCOCC3)n2)c(C(F)F)n1	cell-free assay	–	competition with immobilised ligand	10 µM	remaining binding	76%
COCc1c(-c2cc3cc(C)cc(OC)c3s2)c2c(N)ncnn2c1CN1CCNC(=O)C1	cell-free assay	–	competition with immobilised ligand	1 µM	inhibition	71%
CC#CC(=O)Nc1cc2c(Nc3ccc(F)c(Cl)c3)ncnc2cn1	enzyme activity	inhibitor	radiometric	0.5 µM	remaining activity	103%
N#CC1(c2ccccn2)CCN(Cc2cc(C(=O)O)c(=O)n3ccccc23)CC1	cell-free assay	–	competition with immobilised ligand	1 µM	remaining binding	98%
C=CC(=O)N1CCC[C@@H](n2nc(-c3ccc(Oc4ccccc4)cc3)c3c(N)ncnc32)C1	cell-free assay	–	–	10 µM	remaining signal	125%
Cc1nn(C)cc1-c1nc2c(N3CCN(Cc4ccc(Cl)cc4)CC3)c(Cl)cnc2[nH]1	binding	–	competition with immobilised ligand	1 µM	remaining binding	75%
Cn1cc(-c2cccc(N3CCc4c(sc5c4CC(C)(C)C5)C3=O)c2CO)cc(Nc2ccncn2)c1=O	enzyme activity	inhibitor	–	1 µM	inhibition	2%
CC(C)(C)c1nc(-c2cccc(NS(=O)(=O)c3c(F)cccc3F)c2F)c(-c2ccnc(N)n2)s1	enzyme activity	inhibitor	radiometric	1 µM	remaining activity	98%
O=C1NC(=O)C(c2cn(CCCn3ccnc3)c3ccccc23)=C1Nc1ccccc1	enzyme activity	inhibitor	radiometric	0.5 µM	remaining activity	56.3%
Cn1cncc1[C@@](O)(COc1ccc(C#N)cc1-c1ccc(OC(F)(F)F)cc1)c1ccc(C#N)cc1	cell-free assay	–	competition with immobilised ligand	1 µM	remaining binding	38%
